# Data published in ChEMBL document CHEMBL4706701, “Synthesis and biological activity of selenopsammaplin A and its analogues as antitumor agents with DOT1L inhibitory activity” (Bioorg Med Chem, 2021).
# Calls of active or inactive are those of the source. The calls are words filed in the database; no cut-off is given here.
# Columns and labels:
# A549 = assay: Cytotoxicity against human A549 cells assessed as reduction in cell viability by SRB assay; format: functional, cell-based
# Procedure, shortened: (§1)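 Cells seeded in 96-well plates and exposed to compounds for the stated times. Zero-day controls were incubated 30 min. Cells were fixed and stained with 0.4% SRB in 1% acetic acid, and bound dye was dissolved in 10 mM Tris (pH 10.0). A515 was read, and IC50 was calculated by non-linear regression.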
# HCT-116 = assay: Cytotoxicity against human HCT-116 cells assessed as reduction in cell viability by SRB assay; format: functional, cell-based; procedure, shortened: as §1
# MDA-MB-231 = assay: Cytotoxicity against human MDA-MB-231 cells assessed as reduction in cell viability by SRB assay; format: functional, cell-based; procedure, shortened: as §1
# SK-HEP1 = assay: Cytotoxicity against human SK-HEP1 cells assessed as reduction in cell viability by SRB assay; format: functional, cell-based; procedure, shortened: as §1
# SNU-638 = assay: Cytotoxicity against human SNU-638 cells assessed as reduction in cell viability by SRB assay; format: functional, cell-based; procedure, shortened: as §1
# [1] = biological target: Histone-lysine N-methyltransferase, H3 lysine-79 specific (Homo sapiens) (UniProt Q8TEK3); assay: Inhibition of DOT1L in human MDA-MB-231 cells assessed as down regulation of H3K79me2 expression at 200 nM by Western blot analysis; format: cell-based
# Histone-lysine N-methyltransferase, H3 lysine-79 specific (Homo sapiens), sequence (Q8TEK3 whole entry, looked up, the tested form may be a part): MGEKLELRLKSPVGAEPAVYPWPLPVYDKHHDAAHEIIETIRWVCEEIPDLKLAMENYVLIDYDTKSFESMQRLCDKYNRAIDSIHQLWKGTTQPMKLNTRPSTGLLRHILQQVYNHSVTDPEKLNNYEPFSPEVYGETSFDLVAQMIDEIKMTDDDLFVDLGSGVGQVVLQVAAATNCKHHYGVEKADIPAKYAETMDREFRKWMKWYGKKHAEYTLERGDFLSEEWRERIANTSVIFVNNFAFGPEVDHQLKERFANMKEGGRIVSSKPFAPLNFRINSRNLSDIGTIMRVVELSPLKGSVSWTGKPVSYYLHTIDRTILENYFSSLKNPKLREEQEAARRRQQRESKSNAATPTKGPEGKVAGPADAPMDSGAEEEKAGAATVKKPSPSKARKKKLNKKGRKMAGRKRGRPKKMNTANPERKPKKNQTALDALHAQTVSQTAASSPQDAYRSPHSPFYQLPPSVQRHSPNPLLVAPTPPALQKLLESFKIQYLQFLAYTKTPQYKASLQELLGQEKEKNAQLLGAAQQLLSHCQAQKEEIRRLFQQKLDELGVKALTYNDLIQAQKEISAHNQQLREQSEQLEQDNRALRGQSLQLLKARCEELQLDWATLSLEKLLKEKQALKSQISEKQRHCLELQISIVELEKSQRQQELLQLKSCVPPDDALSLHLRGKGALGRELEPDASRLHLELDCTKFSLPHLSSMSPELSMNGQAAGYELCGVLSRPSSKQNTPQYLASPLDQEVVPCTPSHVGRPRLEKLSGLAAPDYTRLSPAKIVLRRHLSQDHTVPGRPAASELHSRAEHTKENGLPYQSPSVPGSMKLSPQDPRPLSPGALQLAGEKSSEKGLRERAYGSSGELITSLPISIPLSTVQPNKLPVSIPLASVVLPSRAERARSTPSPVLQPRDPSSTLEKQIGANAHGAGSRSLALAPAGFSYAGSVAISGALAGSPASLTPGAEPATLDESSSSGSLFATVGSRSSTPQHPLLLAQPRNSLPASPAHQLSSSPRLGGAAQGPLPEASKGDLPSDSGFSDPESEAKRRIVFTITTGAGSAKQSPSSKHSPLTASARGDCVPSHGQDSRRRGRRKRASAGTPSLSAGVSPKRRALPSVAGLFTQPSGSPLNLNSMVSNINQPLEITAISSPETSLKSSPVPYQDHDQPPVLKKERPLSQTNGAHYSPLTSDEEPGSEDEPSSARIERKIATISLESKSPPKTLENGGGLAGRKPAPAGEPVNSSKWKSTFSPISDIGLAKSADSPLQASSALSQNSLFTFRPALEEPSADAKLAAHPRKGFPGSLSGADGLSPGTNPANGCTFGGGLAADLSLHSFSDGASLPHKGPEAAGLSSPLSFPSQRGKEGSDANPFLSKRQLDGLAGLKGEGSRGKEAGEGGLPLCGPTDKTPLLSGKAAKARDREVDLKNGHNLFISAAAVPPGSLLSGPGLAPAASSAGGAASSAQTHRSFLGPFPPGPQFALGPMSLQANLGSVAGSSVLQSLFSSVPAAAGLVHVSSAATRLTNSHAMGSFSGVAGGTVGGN
# Procedure, shortened: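 MDA-MB-231 lysates were made in 2× SDS sample buffer with vanadate and fluoride. 5-20 μg protein was run on 8–15% SDS-PAGE and blotted to PVDF. Membranes were blocked in 5% BSA, probed for H3K79me2 with total histone H3, and detected by ECL. Mean ± SD (n = 3), representative of three separate experiments.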
# [2] = biological target: Histone-lysine N-methyltransferase, H3 lysine-79 specific (Homo sapiens) (UniProt Q8TEK3); assay: Inhibition of human N-terminal GST-tagged DOT1L (2 to 416 residues) expressed in Escherichia coli at 200 nM using DOT1L substrate measured after 2 hrs in presence of SAM by ELISA
# Procedure, shortened: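 Cell-free DOT1L enzyme activity assay using 500 ng DOT1L per well. Compound was incubated 2 h before read-out. EPZ-5676 (100 nM) was the positive control. Mean ± SD (n = 3), representative of three separate experiments.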
Structure (SMILES),IC50 (A549) [nM],IC50 (HCT-116) [nM],IC50 (MDA-MB-231) [nM],IC50 (SK-HEP1) [nM],IC50 (SNU-638) [nM],H3K79me2 downregulation (active/not active) [1],inhibition [2]
O=C(NCC[Se][Se]CCNC(=O)/C(Cc1ccc(F)cc1)=N/O)/C(Cc1ccc(F)cc1)=N/O,100,110,130,140,70,–,–
O=C(NCC[Se][Se]CCNC(=O)/C(Cc1ccc(F)c(F)c1)=N/O)/C(Cc1ccc(F)c(F)c1)=N/O,330,180,420,270,50,Active,–
O=C(NCC[Se][Se]CCNC(=O)/C(Cc1ccc(OCc2ccccc2)cc1)=N/O)/C(Cc1ccc(OCc2ccccc2)cc1)=N/O,140,100,140,280,410,Active,Active
O=C(NCC[Se][Se]CCNC(=O)/C(Cc1ccc(Cl)c(Cl)c1)=N/O)/C(Cc1ccc(Cl)c(Cl)c1)=N/O,280,520,250,320,180,Active,–
O=C(NCC[Se][Se]CCNC(=O)/C(Cc1ccc(Br)cc1)=N/O)/C(Cc1ccc(Br)cc1)=N/O,310,170,390,310,150,Active,–
O=C(NCC[Se][Se]CCNC(=O)/C(Cc1ccc([N+](=O)[O-])cc1)=N/O)/C(Cc1ccc([N+](=O)[O-])cc1)=N/O,90,90,90,170,60,Active,Active
O=C(NCC[Se][Se]CCNC(=O)/C(Cc1ccc(O)c(Cl)c1)=N/O)/C(Cc1ccc(O)c(Cl)c1)=N/O,20,10,170,110,10,Active,Active
COc1cc([C@@H]2c3cc4c(cc3[C@@H](O[C@@H]3O[C@@H]5CO[C@@H](C)O[C@H]5[C@H](O)[C@H]3O)[C@H]3COC(=O)[C@H]23)OCO4)cc(OC)c1O [ETOPOSIDE],–,1200,8700,400,200,–,–
